Source: paper PMC10629916 (Journal of Food and Drug Analysis, 2023)

Key:
[1] = Stability test of the 2 analytes in rat plasma; assay type: in vitro ADME
Method in brief: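 Rat plasma QC samples at low, middle and high levels were assayed in triplicate. They were MeOH-precipitated (1:3), spun at 4500 rpm and 4 °C for 10 min, dried and redissolved in MeOH. The processed samples were held in the autosampler for 12 h and then quantified by UPLC-MS/MS against oxacillin internal standard. Samples counted as stable if bias was within ±15% of nominal.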

[2] = assay type: in vivo, Male Wistar Rats; details: male, Wistar, rat, plasma, po, 800 mg/kg
Method in brief: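 Male Wistar rats (200–250 g) dosed orally with the prescription extract at 800 mg/kg. Plasma was stored at −80 °C, then precipitated with MeOH (1:3). Analysis was by UPLC-MS/MS MRM with oxacillin as internal standard. Parameters came from noncompartmental analysis, reported as mean ± SD.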

[3] = Normal temperature (auto-sampler 12 h), nominal conc 15.62 ng/mL
[4] = Normal temperature (auto-sampler 12 h), nominal conc 31.25 ng/mL
[5] = −80 (storage at −80 °C), nominal conc 15.62 ng/mL
[6] = −80 (storage at −80 °C), nominal conc 31.25 ng/mL
[7] = −80 FT (three freeze–thaw cycles), nominal conc 15.62 ng/mL
[8] = −80 FT (three freeze–thaw cycles), nominal conc 31.25 ng/mL

Accuracy (RE, %) [1, 3]: 11.32%
Observed [1, 3]: 17.94 ± 0.15
Accuracy (RE, %) [1, 4]: −2.84%
Observed [1, 4]: 31.04 ± 0.22
Accuracy (RE, %) ([1]; −80 (storage at −80 °C), nominal conc 0.48 ng/mL): −1.48%
Accuracy (RE, %) [1, 5]: 9.87%
Observed [1, 5]: 17.94 ± 0.15
Accuracy (RE, %) [1, 6]: −3.53%
Observed [1, 6]: 31.04 ± 0.22
Accuracy (RE, %) ([1]; −80 FT (three freeze–thaw cycles), nominal conc 0.48 ng/mL): −3.82%
Accuracy (RE, %) [1, 7]: 12.58%
Observed [1, 7]: 17.94 ± 0.15
Accuracy (RE, %) [1, 8]: −3.1%
Observed [1, 8]: 31.04 ± 0.22
AUC(0-inf) [2]: 20.2 ± 11.9 ng·h/mL
AUC(0-t) [2]: 11 ± 5.91 ng·h/mL
Cmax [2]: 3.29 ± 1.63 ng/mL
MRT inf [2]: 8.22 ± 2.65 h
Tmax [2]: 1.01 ± 1.22 h
half-life [2]: 4.76 ± 1.76 h
SMILES: C[C@@H]1O[C@@H](OC[C@H]2O[C@@H](Oc3cc(O)c4c(c3)O[C@H](c3ccc(O)cc3)CC4=O)[C@H](O)[C@@H](O)[C@@H]2O)[C@H](O)[C@H](O)[C@H]1O [Narirutin]
